Experimental data reported in ChEMBL document CHEMBL4152256, “Structure-activity relationship of new antimalarial 1-aryl-3-susbtituted propanol derivatives: Synthesis, preliminary toxicity profiling, parasite life cycle stage studies, target exploration, and targeted delivery” (Eur J Med Chem, 2018).

How the values were obtained:
[1] = system: Plasmodium falciparum; assay: Antiplasmodial activity against multidrug-resistant Plasmodium falciparum FCR-3 by [3H]-hypoxanthine incorporation assay; format: functional, organism-based, FCR-3/Gambia; conditions: Plasmodium falciparum, FCR-3/Gambia
How it was run: (§1)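 Blood-stage P. falciparum 3D7 and FCR-3 were tested by a modified [3H]-hypoxanthine incorporation assay. Chloroquine was the reference in all runs.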

[2] = Solubility of the compound in DSPC:cholesterol:DSPE-PEG2000-Mal:DOPE-Rho lipid mixture at 250 uM; format: physicochemical
How it was run: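 Compound added at 250 µM drug to the initial liposome lipid mixture (10 mM total lipid); precipitation and UV-visible absorbance above 300 nm assessed after encapsulation, removal of unencapsulated material and extraction with 1% w/v SDS in RPMI-A.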

[3] = Cytotoxicity against human HepG2A16 cells by MTT assay; format: cell-based; conditions: HepG2A16 cells
How it was run: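 MTT viability assay on HepG2-A16 cells, giving CC50 values.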

[4] = system: Plasmodium falciparum; assay: Antiplasmodial activity against chloroquine-sensitive Plasmodium falciparum 3D7 by [3H]-hypoxanthine incorporation assay; format: functional, organism-based; conditions: Plasmodium falciparum, 3D7; how it was run: as §1
[5] = Selectivity index, ratio of CC50 for human HepG2A16 cells by MTT assay to IC50 for multidrug-resistant Plasmodium falciparum FCR-3; format: toxicity; conditions: HepG2A16 cells, read-out: Ratio CC50/IC50
How it was run: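 HepG2-A16 human hepatoma cells were tested by MTT viability assay to give CC50. Blood-stage activity was measured against the multidrug-resistant P. falciparum FCR-3 strain by [3H]-hypoxanthine incorporation to give IC50. SI = CC50 HepG2 / FCR-3 IC50.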

[6] = Genotoxicity in Salmonella typhimurium TA1535 harboring pSK1002 assessed as umu gene induction at 0.001 mg/ml in presence of Sprague-Dawley rat liver S9 fraction after by SOS/umu assay relative to control; format: toxicity, organism-based; conditions: salmonella enterica subsp. enterica serovar typhimurium, read-out: FC
[7] = Genotoxicity in Salmonella typhimurium TA1535 harboring pSK1002 assessed as survival at 0.063 mg/ml in presence of Sprague-Dawley rat liver S9 fraction after by SOS/umu assay relative to control; format: toxicity, organism-based; conditions: salmonella enterica subsp. enterica serovar typhimurium, read-out: Survival
[8] = Genotoxicity in Salmonella typhimurium TA1535 harboring pSK1002 assessed as survival at 0.001 mg/ml in absence of Sprague-Dawley rat liver S9 fraction after by SOS/umu assay relative to control; format: toxicity, organism-based; conditions: salmonella enterica subsp. enterica serovar typhimurium, read-out: Survival
[9] = Genotoxicity in Salmonella typhimurium TA1535 harboring pSK1002 assessed as umu gene induction at 0.063 mg/ml in absence of Sprague-Dawley rat liver S9 fraction after by SOS/umu assay relative to control; format: toxicity, organism-based; conditions: salmonella enterica subsp. enterica serovar typhimurium, read-out: FC
[10] = Genotoxicity in Salmonella typhimurium TA1535 harboring pSK1002 assessed as umu gene induction at 0.008 mg/ml in presence of Sprague-Dawley rat liver S9 fraction after by SOS/umu assay relative to control; format: toxicity, organism-based; conditions: salmonella enterica subsp. enterica serovar typhimurium, read-out: FC
[11] = Genotoxicity in Salmonella typhimurium TA1535 harboring pSK1002 assessed as umu gene induction at 0.125 mg/ml in absence of Sprague-Dawley rat liver S9 fraction after by SOS/umu assay relative to control; format: toxicity, organism-based; conditions: salmonella enterica subsp. enterica serovar typhimurium, read-out: FC
[12] = Genotoxicity in Salmonella typhimurium TA1535 harboring pSK1002 assessed as umu gene induction at 0.002 mg/ml in presence of Sprague-Dawley rat liver S9 fraction after by SOS/umu assay relative to control; format: toxicity, organism-based; conditions: salmonella enterica subsp. enterica serovar typhimurium, read-out: FC
[13] = Genotoxicity in Salmonella typhimurium TA1535 harboring pSK1002 assessed as survival at 0.063 mg/ml in absence of Sprague-Dawley rat liver S9 fraction after by SOS/umu assay relative to control; format: toxicity, organism-based; conditions: salmonella enterica subsp. enterica serovar typhimurium, read-out: Survival
[14] = Genotoxicity in Salmonella typhimurium TA1535 harboring pSK1002 assessed as umu gene induction at 0.004 mg/ml in presence of Sprague-Dawley rat liver S9 fraction after by SOS/umu assay relative to control; format: toxicity, organism-based; conditions: salmonella enterica subsp. enterica serovar typhimurium, read-out: FC
[15] = Genotoxicity in Salmonella typhimurium TA1535 harboring pSK1002 assessed as survival at 0.125 mg/ml in absence of Sprague-Dawley rat liver S9 fraction after by SOS/umu assay relative to control; format: toxicity, organism-based; conditions: salmonella enterica subsp. enterica serovar typhimurium, read-out: Survival
[16] = Genotoxicity in Salmonella typhimurium TA1535 harboring pSK1002 assessed as survival at 0.125 mg/ml in presence of Sprague-Dawley rat liver S9 fraction after by SOS/umu assay relative to control; format: toxicity, organism-based; conditions: salmonella enterica subsp. enterica serovar typhimurium, read-out: Survival
[17] = Genotoxicity in Salmonella typhimurium TA1535 harboring pSK1002 assessed as survival at 0.008 mg/ml in presence of Sprague-Dawley rat liver S9 fraction after by SOS/umu assay relative to control; format: toxicity, organism-based; conditions: salmonella enterica subsp. enterica serovar typhimurium, read-out: Survival
[18] = Genotoxicity in Salmonella typhimurium TA1535 harboring pSK1002 assessed as survival at 0.016 mg/ml in presence of Sprague-Dawley rat liver S9 fraction after by SOS/umu assay relative to control; format: toxicity, organism-based; conditions: salmonella enterica subsp. enterica serovar typhimurium, read-out: Survival
[19] = Genotoxicity in Salmonella typhimurium TA1535 harboring pSK1002 assessed as umu gene induction at 0.001 mg/ml in absence of Sprague-Dawley rat liver S9 fraction after by SOS/umu assay relative to control; format: toxicity, organism-based; conditions: salmonella enterica subsp. enterica serovar typhimurium, read-out: FC
[20] = Genotoxicity in Salmonella typhimurium TA1535 harboring pSK1002 assessed as umu gene induction at 0.063 mg/ml in presence of Sprague-Dawley rat liver S9 fraction after by SOS/umu assay relative to control; format: toxicity, organism-based; conditions: salmonella enterica subsp. enterica serovar typhimurium, read-out: FC
[21] = Genotoxicity in Salmonella typhimurium TA1535 harboring pSK1002 assessed as umu gene induction at 0.031 mg/ml in presence of Sprague-Dawley rat liver S9 fraction after by SOS/umu assay relative to control; format: toxicity, organism-based; conditions: salmonella enterica subsp. enterica serovar typhimurium, read-out: FC
[22] = Genotoxicity in Salmonella typhimurium TA1535 harboring pSK1002 assessed as survival at 0.008 mg/ml in absence of Sprague-Dawley rat liver S9 fraction after by SOS/umu assay relative to control; format: toxicity, organism-based; conditions: salmonella enterica subsp. enterica serovar typhimurium, read-out: Survival
[23] = Genotoxicity in Salmonella typhimurium TA1535 harboring pSK1002 assessed as umu gene induction at 0.016 mg/ml in absence of Sprague-Dawley rat liver S9 fraction after by SOS/umu assay relative to control; format: toxicity, organism-based; conditions: salmonella enterica subsp. enterica serovar typhimurium, read-out: FC
[24] = Genotoxicity in Salmonella typhimurium TA1535 harboring pSK1002 assessed as survival at 0.001 mg/ml in presence of Sprague-Dawley rat liver S9 fraction after by SOS/umu assay relative to control; format: toxicity, organism-based; conditions: salmonella enterica subsp. enterica serovar typhimurium, read-out: Survival
[25] = Genotoxicity in Salmonella typhimurium TA1535 harboring pSK1002 assessed as survival at 0.004 mg/ml in absence of Sprague-Dawley rat liver S9 fraction after by SOS/umu assay relative to control; format: toxicity, organism-based; conditions: salmonella enterica subsp. enterica serovar typhimurium, read-out: Survival
[26] = Genotoxicity in Salmonella typhimurium TA1535 harboring pSK1002 assessed as umu gene induction at 0.031 mg/ml in absence of Sprague-Dawley rat liver S9 fraction after by SOS/umu assay relative to control; format: toxicity, organism-based; conditions: salmonella enterica subsp. enterica serovar typhimurium, read-out: FC
[27] = Genotoxicity in Salmonella typhimurium TA1535 harboring pSK1002 assessed as umu gene induction at 0.002 mg/ml in absence of Sprague-Dawley rat liver S9 fraction after by SOS/umu assay relative to control; format: toxicity, organism-based; conditions: salmonella enterica subsp. enterica serovar typhimurium, read-out: FC
[28] = Genotoxicity in Salmonella typhimurium TA1535 harboring pSK1002 assessed as umu gene induction at 0.004 mg/ml in absence of Sprague-Dawley rat liver S9 fraction after by SOS/umu assay relative to control; format: toxicity, organism-based; conditions: salmonella enterica subsp. enterica serovar typhimurium, read-out: FC
[29] = Genotoxicity in Salmonella typhimurium TA1535 harboring pSK1002 assessed as survival at 0.031 mg/ml in presence of Sprague-Dawley rat liver S9 fraction after by SOS/umu assay relative to control; format: toxicity, organism-based; conditions: salmonella enterica subsp. enterica serovar typhimurium, read-out: Survival
[30] = Genotoxicity in Salmonella typhimurium TA1535 harboring pSK1002 assessed as umu gene induction at 0.125 mg/ml in presence of Sprague-Dawley rat liver S9 fraction after by SOS/umu assay relative to control; format: toxicity, organism-based; conditions: salmonella enterica subsp. enterica serovar typhimurium, read-out: FC
[31] = Genotoxicity in Salmonella typhimurium TA1535 harboring pSK1002 assessed as umu gene induction at 0.016 mg/ml in presence of Sprague-Dawley rat liver S9 fraction after by SOS/umu assay relative to control; format: toxicity, organism-based; conditions: salmonella enterica subsp. enterica serovar typhimurium, read-out: FC
[32] = Genotoxicity in Salmonella typhimurium TA1535 harboring pSK1002 assessed as survival at 0.002 mg/ml in presence of Sprague-Dawley rat liver S9 fraction after by SOS/umu assay relative to control; format: toxicity, organism-based; conditions: salmonella enterica subsp. enterica serovar typhimurium, read-out: Survival
[33] = Genotoxicity in Salmonella typhimurium TA1535 harboring pSK1002 assessed as survival at 0.002 mg/ml in absence of Sprague-Dawley rat liver S9 fraction after by SOS/umu assay relative to control; format: toxicity, organism-based; conditions: salmonella enterica subsp. enterica serovar typhimurium, read-out: Survival
[34] = Genotoxicity in Salmonella typhimurium TA1535 harboring pSK1002 assessed as umu gene induction at 0.008 mg/ml in absence of Sprague-Dawley rat liver S9 fraction after by SOS/umu assay relative to control; format: toxicity, organism-based; conditions: salmonella enterica subsp. enterica serovar typhimurium, read-out: FC
[35] = Genotoxicity in Salmonella typhimurium TA1535 harboring pSK1002 assessed as survival at 0.004 mg/ml in presence of Sprague-Dawley rat liver S9 fraction after by SOS/umu assay relative to control; format: toxicity, organism-based; conditions: salmonella enterica subsp. enterica serovar typhimurium, read-out: Survival
[36] = Genotoxicity in Salmonella typhimurium TA1535 harboring pSK1002 assessed as survival at 0.031 mg/ml in absence of Sprague-Dawley rat liver S9 fraction after by SOS/umu assay relative to control; format: toxicity, organism-based; conditions: salmonella enterica subsp. enterica serovar typhimurium, read-out: Survival
[37] = Genotoxicity in Salmonella typhimurium TA1535 harboring pSK1002 assessed as survival at 0.016 mg/ml in absence of Sprague-Dawley rat liver S9 fraction after by SOS/umu assay relative to control; format: toxicity, organism-based; conditions: salmonella enterica subsp. enterica serovar typhimurium, read-out: Survival

OC(CCN1CCN(C(c2ccccc2)c2ccccc2)CC1)c1ccc2c(c1)OCO2 (stereo unspecified)
IC50 [1]: 1.44 µM
solubility [2]: Insoluble
CC50 [3]: 36.1 µM
IC50 [4]: 1.66 µM
selectivity ratio [5]: 25

O=[N+]([O-])c1ccc(N2CCN(CCC(O)c3ccc(F)c4ccccc34)CC2)cc1 (stereo unspecified)
fold induction at 0.001 mg/ml [6]: 0.8
viability at 0.063 mg/ml [7]: 118%
viability at 0.001 mg/ml [8]: 88%
fold induction at 0.063 mg/ml [9]: 0.7
fold induction at 0.008 mg/ml [10]: 0.6
fold induction at 0.125 mg/ml [11]: 0.6
fold induction at 0.002 mg/ml [12]: 0.9
viability at 0.063 mg/ml [13]: 124%
fold induction at 0.004 mg/ml [14]: 0.9
viability at 0.125 mg/ml [15]: 145%
viability at 0.125 mg/ml [16]: 128%
viability at 0.008 mg/ml [17]: 118%
viability at 0.016 mg/ml [18]: 117%
fold induction at 0.001 mg/ml [19]: 0.5
fold induction at 0.063 mg/ml [20]: 0.5
fold induction at 0.031 mg/ml [21]: 0.5
viability at 0.008 mg/ml [22]: 84.2%
fold induction at 0.016 mg/ml [23]: 1.1
viability at 0.001 mg/ml [24]: 110%
viability at 0.004 mg/ml [25]: 84.9%
fold induction at 0.031 mg/ml [26]: 0.8
fold induction at 0.002 mg/ml [27]: 0.8
fold induction at 0.004 mg/ml [28]: 1.2
viability at 0.031 mg/ml [29]: 122%
IC50 [1]: 1.71 µM
fold induction at 0.125 mg/ml [30]: 0.5
fold induction at 0.016 mg/ml [31]: 0.5
viability at 0.002 mg/ml [32]: 107%
CC50 [3]: 12.5 µM
IC50 [4]: 4.74 µM
viability at 0.002 mg/ml [33]: 87%
fold induction at 0.008 mg/ml [34]: 1.3
viability at 0.004 mg/ml [35]: 109%
viability at 0.031 mg/ml [36]: 105%
selectivity ratio [5]: 7
viability at 0.016 mg/ml [37]: 83.8%
